ABHD5 PLIN5 PPI: ABHD5-PLIN5 protein interaction inhibition; inhibition, % at 4 µM; Q00G26+Q8WTS1; 360,000 compounds, 0.78% hits; Split G. princeps luciferase complementation, luminescence, 4 h;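 active means inhibition above the mean inhibition across every tested compound plus 3 SD, cut at about 22% in these data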;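 further: 0% = DMSO only wells and the 100% control is not disclosed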
PfG6PD inh: PfG6PD (Plasmodium falciparum) enzyme inhibition | 350,000 compounds, 0.78% hits | PfGluPho enzyme, NADPH resazurin-diaphorase fluorescence | inhibition, % at 20 µM | AID 504690;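 active means inhibition reaching at least a set limit at 20 µM in the primary screen, cut at about 59% in these data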;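 further: 0% = DMSO wells with substrate and 100% = DMSO wells lacking glucose-6-phosphate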
Granule exo inh: lytic granule exocytosis inhibition | TALL-104 LAMP-1 surface exposure, flow cytometry; cells stimulated with thapsigargin and PMA | inhibition, % at 10 µM | 360,000 compounds, 0.66% hits | AID 651702;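 active means inhibition above about 55%, limit read from the data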
HKDC1 inhibitor: blocks human hexokinase HKDC1 activity. recombinant HKDC1, G6PDH/diaphorase resazurin coupled fluorescence. AID 493160. 340,000 compounds, 0.16% hits. inhibition, % at 20 µM. Q2TB90;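 active means inhibition above about 35% when tested at 20 µM, limit read from the data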;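 further: plate controls were DMSO wells with enzyme for no effect and DMSO wells lacking enzyme for full effect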
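System: Recombinant HKDC1 hexokinase | Amount: HKDC1 at 5 µg/mL | Reagent: Glucose with 1 mM ATP | Doses: Single 20 µM dose | Incubation: Reaction time 90 min, room temperature, protected from light | Signal: Coupled resazurin fluorescence, excitation 525 nm, emission 613 nm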
ABHD5 PLIN5 conf: ABHD5-PLIN5 interaction inhibition, confirmed; shares compounds with ABHD5 PLIN5 PPI; biochemical ABHD5-PLIN5 interaction, luminescence; inhibition, % at 4 µM; 2,200 compounds, 67% hits; in the data active means inhibition above about 23%;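 further: 0% = DMSO vehicle wells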
HNF4 counter: counter-screen for ABHD5-PLIN5 inhibitors: HNF4 split-luciferase | HNF4 dimerization, luminescence, biochemical | inhibition, % at 4 µM | 2,200 compounds, 77% hits | AID 651674 | shares compounds with ABHD5 PLIN5 PPI;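 active means mean inhibition across replicate wells exceeding the computed hit threshold, cut at about 13% in these data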;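 further: light from luciferase halves that rejoin when HNF4 fusion proteins dimerize; 0% = DMSO only wells and the 100% control is not given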
Target sequence (P41235 whole entry, looked up, the tested form may be a part): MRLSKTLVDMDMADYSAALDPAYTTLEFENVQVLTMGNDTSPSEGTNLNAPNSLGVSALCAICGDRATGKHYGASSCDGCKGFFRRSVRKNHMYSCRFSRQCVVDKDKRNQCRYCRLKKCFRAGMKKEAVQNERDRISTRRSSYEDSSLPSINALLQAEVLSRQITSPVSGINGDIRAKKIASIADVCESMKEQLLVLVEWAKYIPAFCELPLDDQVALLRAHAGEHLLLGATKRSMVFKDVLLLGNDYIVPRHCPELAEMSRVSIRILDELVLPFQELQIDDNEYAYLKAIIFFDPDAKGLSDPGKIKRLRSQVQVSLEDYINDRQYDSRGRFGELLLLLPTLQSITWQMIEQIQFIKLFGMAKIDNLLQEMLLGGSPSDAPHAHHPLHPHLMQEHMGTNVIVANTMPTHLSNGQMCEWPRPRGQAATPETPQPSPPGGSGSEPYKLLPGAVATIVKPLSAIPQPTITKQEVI
Granule exo CP1: lytic granule exocytosis inhibition; shares compounds with Granule exo inh; TALL-104 cells, LAMP-1 externalization, flow cytometry; stimulated with PMA plus thapsigargin; inhibition, % at 10 µM; 1,500 compounds, 11% hits; AID 651954; in the data active means inhibition above about 60%;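 further: 0% = stimulated vehicle wells and 100% = unstimulated wells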
* hit, by the source's call; . = no result given. Sampled rows, rich in hits. Any-hit rate of the full collection: about 2.2%.

SMILES	ABHD5 PLIN5 PPI	PfG6PD inh	Granule exo inh	HKDC1 inhibitor	ABHD5 PLIN5 conf	HNF4 counter	Granule exo CP1
Nc1ncnc2c1ncn2[C@@H]1O[C@H](C(=O)NCCc2ccc(F)cc2)[C@@H](O)[C@H]1O	-8	.	-2	.	.	.	.
Cn1c(O)c(C(=NCCc2c[nH]c3ccccc23)c2ccccc2)c(=O)n(C)c1=O	3	-5	-2	6	.	.	.
COc1ccc(OC)c(CC(=O)N(C)C2CCCN(Cc3ccccc3F)C2)c1 (centres undefined)	-3	-1	-1	4	.	.	.
CN1CCCC1C(O)(c1ccccc1)c1ccccc1 (centres undefined)	-1	-16	1	-2	.	.	.
CCOC(=O)[C@]12Cc3ccc(C)cc3[C@H]1N(C1CCCCC1)C(=O)c1ccccc12	40*	.	39	.	30*	21*	.
Cn1cc(/C=C2\C(=O)NC(=O)N(c3ccccc3)C2=O)c2ccccc21	29*	-1	-4	12	14	15*	.
Cc1c(C(=O)N2CCC3(CC2)OCCO3)oc2ccc(S(=O)(=O)N3CCCCC3)cc12	-4	-2	2	-11	.	.	.
CCOC(=O)[C@]12Cc3cc(Cl)ccc3[C@H]1N(C1CCCCC1)C(=O)c1cc(OC)ccc12	61*	.	100*	.	39*	58*	92*
CCOC(=O)[C@]12Cc3cc(N(C)C)ccc3[C@H]1N(Cc1ccccc1)C(=O)c1ccccc12	-12	23	-4	-2	.	.	.
COC(=O)c1cc(C(O)(C(=O)OC)C(F)(F)F)c(/N=C/N(C)C)s1 (centres undefined)	-6	-4	3	-2	.	.	.
COc1ccc(CC(=O)N(CCN(C)C)CC2CCCN(Cc3ccccc3F)C2)cc1 (centres undefined)	2	-2	63*	4	.	.	-12
CCCNC(=O)c1c(N)n(Cc2ccco2)c2nc3ccccc3nc12	.	28	.	5	.	.	.
O=C1NC(=O)C(=Cc2ccc(Sc3ccccc3)o2)C(=O)N1	23*	59	98*	8	96*	103*	.
O=C1C2CCCC1C(N1CCCC1)CC2 (centres undefined)	-3	-6	3	-5	.	.	.
CC(=O)OC(C)(C)/C=C/C(=O)[C@](C)(O)C1[C@H](O)C[C@@]2(C)C3CC=C4C(C[C@H](O)C(=O)C4(C)C)[C@]3(C)C(=O)C[C@]12C (some centres undefined)	10	-6	4	-5	.	.	.
CCOC(=O)[C@]12Cc3cc(Cl)ccc3[C@H]1N(Cc1ccccc1)C(=O)c1ccccc12	2	26	87*	6	.	.	-3
CCOP(=S)(NN(Cc1ccccc1)C(=O)c1ccccc1)OCC	-5	16	-5	-3	.	.	.
Cc1ccc(OCC(=O)N2CCN(C3CCC(c4ccccc4)CC3)CC2)cc1 (centres undefined)	18	-8	95*	-7	.	.	-2
CCN1C(=O)NC(=O)/C(=C\c2cn(CC(=O)N3CCCCC3C)c3ccccc23)C1=O (centres undefined)	0	-1	-1	3	.	.	.
CC1=Nc2ccccc2/C1=C/c1c(O)[nH]c(=O)[nH]c1=O	-14	5	-4	8	.	.	.
C=Cc1cc(OC)c2c(c1)c(=O)oc1c2cc(OC)c2c(O)ccc(C3OC(C)C(O)C(C)(O)C3O)c21 (centres undefined)	7	16	13	22	.	.	.
Cc1ccc(/C=C2\C(=O)NC(=O)N(CCc3ccc(F)cc3)C2=O)o1	-3	3	1	-4	.	.	.
CN(C)c1ccc(/C=C/[N+](=O)[O-])cc1	71*	20	-11	5	85*	82*	.
O=C1NC(=O)C(=Cc2ccc(-c3ccc(S(=O)(=O)N4CCOCC4)cc3)o2)C(=O)N1	33*	73*	5	8	91*	93*	.
COC(=O)C1=C(c2ccc(C(C)=O)cc2)C[C@@H]2CC[C@H]1N2C(=O)NC1CCCCC1	1	-11	65*	-1	.	.	-13
SMILES	ABHD5 PLIN5 PPI	PfG6PD inh	Granule exo inh	HKDC1 inhibitor	ABHD5 PLIN5 conf	HNF4 counter	Granule exo CP1
O=C1NC(=O)N(c2ccc3c(c2)OCO3)C(=O)/C1=C/c1ccc(N2CCCC2)o1	8	7	-9	-6	.	.	.
C=CCOC(=O)C1C(C(=O)O)C2(Cl)C(Cl)=C(Cl)C1(Cl)C2(Cl)Cl (centres undefined)	-11	-17	1	4	.	.	.
CC(Cc1ccccc1)NCC(=O)Nc1cc(N(C)C)nc2ccccc12 (centres undefined)	8	16	62*	3	.	.	-14
CCOC(=O)[C@]12Cc3ccc(C)cc3[C@H]1N(C1CCCCC1)C(=O)c1cc(OC)ccc12	43*	.	84*	.	41*	46*	23
C=CCn1cc(C=C2C(=O)NC(=O)NC2=O)c2ccccc21	16	-9	-6	6	.	.	.
O=C(O)Cn1cc(C=C2C(=O)NC(=O)NC2=O)c2ccccc21	32*	12	27	9	12	12	.
COC(=O)c1ccc(NC(=O)CSc2nc3ccc(N4C(=O)C5C6C=CC(C6)C5C4=O)cc3s2)cc1 (centres undefined)	-9	12	81*	-2	.	.	85*
COC(=O)C1=C(c2ccc(-c3ccccc3)c(F)c2)C[C@@H]2CC[C@H]1N2C(=O)NCCOc1ccccc1	-2	10	5	-1	.	.	.
CC1CCC(C(C)C)C(OC(=O)Cn2c(COc3ccccc3)[n+](C)c3ccccc32)C1 (centres undefined)	29*	-5	84*	-3	12	8	.
COc1cc(/C=C2\C(=O)NC(=O)N(c3ccccc3)C2=O)cc(OC)c1O	34*	15	0	7	17	22*	.
O=C1C(=O)c2cccc3cccc1c23	-7	0	2	11	.	.	.
CC(C)CNC(=O)c1c(N)n(Cc2ccc3c(c2)OCO3)c2nc3ccccc3nc12	-30	45	56*	16	.	.	81*
CN1C(=O)C(=Cc2cn(CC(=O)N3CCCC3)c3ccccc23)C(=O)N(C)C1=O	45*	13	-25	-4	14	34*	.
CN1C(=O)C(=Cc2ccccc2Oc2ccc(Cl)cc2)C(=O)N(C)C1=O	32*	-7	3	4	55*	52*	.
O=C1/C(=C\c2ccc(Cl)cc2Cl)N2CCC1CC2	3	8	65*	1	.	.	-12

Bioassay records: PubChem, several laboratories
